This note sets out measurements from ChEMBL document CHEMBL3853287, “Characterization of Emodin as a Therapeutic Agent for Diabetic Cataract” (J Nat Prod, 2016).

In data set [1] the test system is Mus musculus. Description: In vivo inhibition of aldose reductase in wild type mouse assessed as reduction in vacuolization at 35 mg/kg, po for 16 days by hematoxylin/eosin staining. The format is functional, organism-based. The essentials: (§1)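 PAR37 human AR transgenic mice and nontransgenic littermates, roughly equal by sex. Nursing mothers given 35 mg kg−1 in drinking water (DMSO vehicle) from pups' birth, or from 3 days before birth in one group. Sorbinil 80 mg kg−1 served as ARI control. Lenses taken at P16 and H&E-stained; vacuolated cross-sectional area measured on sections.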

The target of data set [2] is T1, Aldo-keto reductase family 1 member B1 (Homo sapiens, UniProt P15121). Briefly: Uncompetitive inhibition of human recombinant aldose reductase expressed in Escherichia coli using DL-glyceraldehyde as substrate by double reciprocal plot analysis.
The target in data set [3] is T1, Aldo-keto reductase family 1 member B1. Briefly: Inhibition of human recombinant aldose reductase expressed in Escherichia coli using DL-glyceraldehyde as substrate in presence of NADPH by spectrophotometric analysis.
For data set [4] the target is unchanged. Description: Inhibition of aldose reductase in human FHL124 cells assessed as reduction in high glucose-induced elevation of sorbitol accumulation at 5 uM after 24 hrs by colorimetric assay. Type of data set: cell-based. The essentials:
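FHL 124 cells (10^5 per 60 mm dish) treated with emodin (5 μM) plus low (5 mM) or high (30 mM) glucose for 24 h. Cells washed twice in cold PBS, lysed and deproteinized. Sorbitol measured in neutralized samples by colorimetric kit at 560 nm.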

Data set [5] has as its system Mus musculus. Briefly: In vivo inhibition of aldose reductase in transgenic PAR37 mouse expressing human aldose reductase assessed as vacuolization at 35 mg/kg, po administered 3 days prior to birth followed by compound treatment till day 16 by hematoxylin/eosin staining (reference value: 18%). The format is functional. The arrangement: scale not given: the % may be the effect or the level left. The gist of the method:
as §1

Data set [6] concerns Mus musculus. Description: In vivo inhibition of aldose reductase in wild type mouse assessed as reduction in vacuolization at 35 mg/kg, po administered 3 days prior to birth followed by compound treatment till day 16 by hematoxylin/eosin staining. The format is functional, organism-based. The gist of the method:
as §1

Data set [7] can be described thus: Cytotoxicity against human FHL124 cells assessed as reduction in cell viability at 10 uM after 24 hrs by MTT assay. The conditions noted are these: fhl124, 24 h. The format is toxicity, cell-based. The gist of the method:
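FHL 124 human lens epithelial cells grown in low-glucose (1 g L−1) DMEM with 4 mM L-glutamine and 5% FBS at 37 °C, 5% CO2. Seeded at 10^4 cells, treated with emodin for 24 h, then given MTT for 4 h. Viability read as absorbance at 570 nm.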
(In general: Tetrazolium dyes change colour on reduction, which living cells bring about.)

Data set [8] has as its system Mus musculus. Briefly: In vivo inhibition of aldose reductase in transgenic PAR37 mouse expressing human aldose reductase assessed as reduction in vacuolization at 35 mg/kg, po for 16 days by hematoxylin/eosin staining. The format is functional, organism-based. The gist of the method:
as §1

For data set [9], the system named is Mus musculus. Description: In vivo inhibition of aldose reductase in transgenic PAR37 mouse expressing human aldose reductase assessed as vacuolization at 35 mg/kg, po for 16 days by hematoxylin/eosin staining (reference value: 18%). Type of data set: functional. The arrangement: scale not given: the % may be the effect or the level left. The gist of the method: as §1

Data set [10] addresses T1, Aldo-keto reductase family 1 member B1. Briefly: Inhibition of human recombinant aldose reductase expressed in Escherichia coli at 1 uM using DL-glyceraldehyde as substrate in presence of NADPH measured up to 7 days at 37 degC by spectrophotometric analysis. The essentials:
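Inhibitor (1 μM, in DMSO) pre-incubated at 37 °C for 1, 3, 5 and 7 days before testing. Recombinant human AKR1B1 from E. coli then assayed by NADPH oxidation at 340 nm with 1.0 mM DL-glyceraldehyde and 150 μM NADPH in HEPES pH 7.5 buffer. Means ± SEM, n = 3.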

Data set [11] deals with Mus musculus. Description: In vivo inhibition of aldose reductase in wild type mouse assessed as reduction in vacuolization at 80 mg/kg, po for 16 days by hematoxylin/eosin staining. Type of data set: functional, organism-based. The essentials:
(§2)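 Drug dissolved in DMSO was given in the drinking water of nursing mothers from the pups' birthdate, dosed at 80 mg kg−1 to the mother; vehicle group received DMSO. Pups were PAR37 human AR transgenic mice or nontransgenic littermates, balanced by gender, n = 3. Lenses were taken at P16 and sectioned with H&E staining, and vacuolated cross-sectional area was measured as percent of lens.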

The test system of data set [12] is Mus musculus. Briefly: In vivo inhibition of aldose reductase in transgenic PAR37 mouse expressing human aldose reductase assessed as vacuolization at 80 mg/kg, po for 16 days by hematoxylin/eosin staining (reference value: 18%). Type of data set: functional. The arrangement: scale not given: the % may be the effect or the level left. The essentials:
as §2

The subject of data set [13] is Mus musculus. Description: In vivo inhibition of aldose reductase in transgenic PAR37 mouse expressing human aldose reductase assessed as reduction in vacuolization at 80 mg/kg, po for 16 days by hematoxylin/eosin staining. Type of data set: functional, organism-based. The gist of the method:
as §2

Active and inactive are the calls of the source. No cut-off for these calls is given here.

The term Ki denotes the equilibrium dissociation constant of an inhibitor or competing ligand from its target. What is called IC50 is the concentration needed to halve the response being measured. Take `Cc1cc(O)c2c(c1)C(=O)c1cc(O)cc(O)c1C2=O` [EMODIN]: the inhibition entry (in the data set on Mus musculus [1]; in data set [4]; with Mus musculus [6]; with Mus musculus [8]; in data set [10]) was “Active” throughout. Moreover, the inhibition constant (Ki) in data set [2] is 2110 nM. Also, in [3], the IC50 was determined as 2690 nM. Besides, the Activity in the data set on Mus musculus [5] is 2%; in data set [7], “Toxic”; in the data set on Mus musculus [9] it was 6.3%.

As for `O=C1NC(=O)[C@@]2(CCOc3ccc(F)cc32)N1` [SORBINIL], the inhibition result with Mus musculus [11] and in the data set on Mus musculus [13] was “Active” each time. For the same compound, in the data set on Mus musculus [12], the Activity came out at 3.8%.
